What was measured:
[1] = Aqueous solubility of compound; type: physicochemical; settings: buffer
[2] = Electrochemical behavior of the compound assessed as redox potential corrected toward normal hydrogen electrode by cyclic voltammetry
[3] = test system: Trypanosoma brucei brucei; test: Antitrypanosomal activity against bloodstream form Trypanosoma brucei brucei AnTat 1.9 trypomastigotes assessed as reduction in parasite viability incubated for 69 hrs by Alamar Blue dye based assay; type: functional, organism-based; settings: AnTat 1.9, 69 h
How it was run: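 BSF parasites were cultured in MEM/Baltz medium with 20% heat-inactivated horse serum, mercaptoethanol, L-cysteine and bathocuproine, at 37 °C and 5% CO₂. Cells were seeded at 2000 parasites/100 µL with compound from DMSO, in duplicate, for 69 h. Alamar Blue was added for 5 h and fluorescence read (ex 530/em 590 nm). EC50 came from non-linear regression over three independent experiments.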

[4] = Selectivity index, ratio of CC50 for human HepG2 cells to EC50 for Trypanosoma brucei brucei trypomastigotes AnTat 1.9; type: toxicity; settings: read-out: Ratio CC50/EC50
[5] = Cytotoxicity against human HepG2 cells assessed as reduction in cell viability after 72 hrs by MTT assay; type: cell-based
How it was run: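 MTT was applied at 0.5 mg/mL for 2 h, formazan was dissolved in DMSO, and absorbance read at 570 nm with a 630 nm reference. Doxorubicin was the positive control. CC50 was taken from the dose-response curve, as the mean of three experiments.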

Leishmania donovani [6] = test: Antileishmanial activity against Leishmania donovani MHOM/IN/00/DEVI promastigotes assessed as inhibition of parasitic metabolic activity measured after 72 hrs by MTT assay; type: functional, organism-based
How it was run: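 Log-phase promastigotes at 10⁶/mL were grown in Schneider's medium with 20% FCS at 27 °C. Compound was added from DMSO stock (final <0.5% v/v), in duplicate, for 72 h. Metabolic activity was read by MTT (4 h, 27 °C) and absorbance at 570 nm. EC50 came from non-linear dose-response regression, as the mean of ≥3 independent experiments.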

[7] = Selectivity index, ratio of CC50 for human HepG2 cells to EC50 for antileishmanial activity against Leishmania donovani MHOM/IN/00/DEVI promastigotes; type: toxicity; settings: read-out: Ratio CC50/EC50
[8] = Selectivity index, ratio of CC50 for human HepG2 cells to EC50 for antileishmanial activity against Leishmania infantum MHOM/MA/67/ITMAP-263 axenic amastigotes; type: toxicity; settings: read-out: Ratio CC50/EC50
Leishmania infantum = test: Antileishmanial activity against Leishmania infantum MHOM/MA/67/ITMAP-263 axenic amastigotes assessed as inhibition of parasitic metabolic activity incubated for 48 hrs by steady Glow reagent based luminescence assay; type: functional, organism-based; settings: MHOM/MA/67/ITMAP-263, 48 h
How it was run: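 Luciferase-expressing promastigotes were acidified (pH 5.4, 24 h, 24 °C) and then held 24 h at 37 °C to give axenic amastigotes. These were used at 2×10⁶/mL with compound (DMSO <0.5%), in duplicate, for 48 h at 37 °C. Luciferase luminescence was read. EC50 came from non-linear regression, as the mean of three independent experiments.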

Leishmania donovani [9] = test: Antileishmanial activity against Leishmania donovani amastigotes infected in human THP1 cells assessed as reduction in parasite infection treated with compound at 24 hrs post infection and measured after 120 hrs by Giemsa staining-based assay; type: functional, organism-based; settings: THP-1
How it was run: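 THP-1 cells were differentiated with PMA (50 ng/mL, 48 h). They were infected 10:1 with promastigotes acidified at pH 5.4, for 24 h. Compound was added (DMSO <0.5%), in duplicate, and cells were incubated 120 h at 37 °C, 5% CO₂. Cells were methanol-fixed and Giemsa-stained, and ≥200 cells were counted for % infected macrophages. IC50 came from regression, as the mean of ≥3 experiments.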

[10] = Permeability of the compound in pH 7.4 Prisma HT buffer at 100 uM incubated for 4 hrs by PAMPA-BBB assay method
Albumin = Albumin (Homo sapiens, UniProt P02768); test: Binding affinity to human albumin incubated for 4 hrs by LC-MS analysis; type: ADME; settings: read-out: PB (converted)
[11] = Microsomal stability in CD-1 mouse liver microsomes assessed as half life in presence of NADP measured up to 40 mins by LC-MS analysis; type: ADME, Microsome
How it was run: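 Compound was incubated in duplicate with female CD-1 mouse microsomes at 37 °C in 50 mM phosphate, pH 7.4. An NADP-regenerating system was present (MgCl₂ 5 mM, NADP 1 mM, G6PDH 0.4 U/mL, G6P 5 mM).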

Albumin, sequence (P02768 whole entry): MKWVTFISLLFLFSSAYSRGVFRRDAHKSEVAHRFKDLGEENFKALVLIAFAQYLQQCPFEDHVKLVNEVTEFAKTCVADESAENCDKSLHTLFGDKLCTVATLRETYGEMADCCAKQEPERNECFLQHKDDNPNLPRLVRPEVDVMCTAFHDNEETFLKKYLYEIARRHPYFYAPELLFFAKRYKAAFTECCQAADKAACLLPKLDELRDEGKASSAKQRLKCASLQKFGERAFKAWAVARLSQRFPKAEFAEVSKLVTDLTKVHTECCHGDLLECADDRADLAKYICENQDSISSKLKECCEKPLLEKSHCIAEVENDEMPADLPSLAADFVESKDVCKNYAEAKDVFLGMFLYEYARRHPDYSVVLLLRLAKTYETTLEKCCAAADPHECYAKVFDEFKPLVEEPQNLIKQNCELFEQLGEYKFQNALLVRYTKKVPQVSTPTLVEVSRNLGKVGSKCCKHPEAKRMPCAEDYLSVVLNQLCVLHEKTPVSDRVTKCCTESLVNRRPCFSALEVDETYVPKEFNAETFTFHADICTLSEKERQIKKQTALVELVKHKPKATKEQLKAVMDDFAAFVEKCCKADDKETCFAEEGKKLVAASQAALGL

| solubility [1] | Activity [2] | EC50 [3] | EC50 (Leishmania infantum) | EC50 (Leishmania donovani [9]) | fraction unbound at 4 h (Albumin) | half-life [11] | SMILES | selectivity ratio [4] | CC50 at 72 h [5] | EC50 (Leishmania donovani [6]) | selectivity ratio [7] | selectivity ratio [8] | Papp at 4 h, 100 µM [10] |
| --- | --- | --- | --- | --- | --- | --- | --- | --- | --- | --- | --- | --- | --- |
| Insoluble | -0.74 V | 0.085 µM | – | – | – | – | O=[N+]([O-])c1cnc2c(Sc3ccc(Cl)cc3)cc(Cl)cn12 | > 92.8 | > 7.8 µM | 2.5 µM | > 3.1 | – | – |
| – | – | > 50 µM | 7.9 µM | – | – | – | O=[N+]([O-])c1c(CO)nc2c(Sc3ccc(Cl)cc3)cc(Cl)cn12 | – | > 15.6 µM | 4 µM | > 3.9 | > 2 | – |
| – | – | 0.5 µM | > 100 µM | – | – | – | O=[N+]([O-])c1c(CS(=O)(=O)C2CCCCC2)nc2c(Br)cc(Cl)cn12 | > 31.2 | > 15.6 µM | 0.9 µM | > 17.3 | – | – |
| – | -0.6 V | 4 µM | > 3.1 µM | – | – | – | O=[N+]([O-])c1c(CS(=O)(=O)c2ccccc2)nc2c(Br)cc(C(F)(F)F)cn12 | > 3.9 | > 15.6 µM | 6.2 µM | > 2.5 | – | – |
| – | -0.76 V | 1.2 µM | > 3.1 µM | – | – | – | Cc1cc(Br)c2nc(CS(=O)(=O)c3ccccc3)c([N+](=O)[O-])n2c1 | > 26 | > 31.2 µM | 5.6 µM | > 5.6 | – | – |
| Insoluble | – | – | – | – | – | – | O=[N+]([O-])c1c(CS(=O)(=O)c2ccccc2)nc2c(Nc3ccc(Cl)cc3)cc(Cl)cn12 | – | > 3.9 µM | – | – | – | – |
| – | -0.76 V | 1.8 µM | 5 µM | – | – | – | Cc1cc(Sc2ccc(Cl)cc2)c2nc(CS(=O)(=O)c3ccccc3)c([N+](=O)[O-])n2c1 | > 34.7 | > 62.5 µM | 2.6 µM | > 24 | 12.5 | – |
| – | – | 7.2 µM | > 100 µM | – | – | – | CS(=O)(=O)Cc1nc2c(Br)cc(Cl)cn2c1N | – | > 125 µM | > 12.5 µM | – | – | – |
| – | – | 0.02 µM | – | – | – | – | C[S+]([O-])Cc1nc2c(Br)cc(Cl)cn2c1[N+](=O)[O-] (stereo unspecified) | 2570 | 51.4 µM | – | – | – | – |
| – | – | > 50 µM | 32.1 µM | – | – | – | Cc1nc2c(Br)cc(Cl)cn2c1[N+](=O)[O-] | – | > 125 µM | > 12.5 µM | – | > 3.9 | – |
| – | -0.61 V | – | – | – | – | – | CC1CS(=O)(=O)CCN1/N=C/c1ccc([N+](=O)[O-])o1 (stereo unspecified) [NIFURTIMOX] | – | – | – | – | – | – |
| – | – | 1.5 µM | 1.6 µM | > 10 µM | – | – | O=[N+]([O-])c1c(CS(=O)(=O)C2CCCCC2)nc2c(Sc3ccc(Cl)cc3)cc(Cl)cn12 | > 20.8 | > 31.2 µM | 1.9 µM | > 16.4 | > 19.5 | – |
| – | -0.58 V | 0.17 µM | – | – | – | – | O=[N+]([O-])c1c(CS(=O)(=O)c2ccccc2)nc2c(Sc3ccc(Cl)cc3)cc(C(F)(F)F)cn12 | > 45.9 | > 7.8 µM | 1.9 µM | > 4.1 | – | – |
| – | – | 1.2 µM | 0.8 µM | > 10 µM | – | – | O=[N+]([O-])c1c(CS(=O)(=O)c2cccnc2)nc2c(Sc3ccc(Cl)cc3)cc(Cl)cn12 | > 26 | > 31.2 µM | 0.5 µM | > 62.4 | > 39 | – |
| Insoluble | -0.69 V | – | – | – | – | – | O=[N+]([O-])c1c(CS(=O)(=O)c2ccccc2)nc2c(Nc3ccccc3)cc(Cl)cn12 | – | > 3.9 µM | – | – | – | – |
| – | – | – | – | – | – | – | Cn1c(=O)c2[nH]cnc2n(C)c1=O.O [THEOPHYLLINE] | – | – | – | – | – | 0.47 ×10⁻⁶ cm/s |
| Insoluble | – | – | – | – | – | – | COc1ccc(Nc2cc(Cl)cn3c([N+](=O)[O-])c(CS(=O)(=O)c4ccccc4)nc23)cc1 | – | > 3.9 µM | – | – | – | – |
| – | -0.7 V | > 50 µM | 17.8 µM | – | – | – | O=[N+]([O-])c1c(CSc2ccccc2)nc2c(Br)cc(Cl)cn12 | – | > 31.2 µM | > 12.5 µM | – | > 1.8 | – |
| – | -0.72 V | > 50 µM | – | – | – | – | O=[N+]([O-])c1c(CSc2ccccc2)nc2c(Sc3ccc(Cl)cc3)cc(Cl)cn12 | – | > 15.6 µM | 7.4 µM | > 2.1 | – | – |
| – | – | 0.067 µM | 10.3 µM | – | 0.011 | 12 min | CS(=O)(=O)Cc1nc2c(Sc3ccc(Cl)cc3)cc(Cl)cn2c1[N+](=O)[O-] | > 466 | > 31.2 µM | 1.2 µM | > 26 | > 3 | – |
| – | -0.65 V | – | – | – | 0.035 | 12 min | O=[N+]([O-])c1c(CS(=O)(=O)c2ccccc2)nc2c(Br)cc(Cl)cn12 | – | – | – | – | – | – |
| Soluble | – | 0.025 µM | 77.8 µM | – | 0.13 | 27 min | O=[N+]([O-])c1c(CS(=O)(=O)c2cccnc2)nc2c(Br)cc(Cl)cn12 | > 2500 | > 62.5 µM | 0.8 µM | > 78 | > 0.8 | – |
| Insoluble | – | 2.2 µM | – | – | – | – | CSCc1nc2c(Br)cc(Cl)cn2c1[N+](=O)[O-] | > 7.1 | > 15.6 µM | – | – | – | – |
| – | – | 0.4 µM | 15.9 µM | – | – | – | O=[N+]([O-])c1cnc2c(Br)cc(Cl)cn12 | 40.5 | 16.2 µM | 9.3 µM | 1.7 | 1 | – |
| Insoluble | – | 0.3 µM | 0.9 µM | – | – | – | O=[N+]([O-])c1c(CS(=O)(=O)c2ccccc2)nc2c([Se]c3ccc(Cl)cc3)cc(Cl)cn12 | > 26 | > 7.8 µM | 0.7 µM | > 11.1 | > 8.7 | – |
| – | -0.79 V | – | – | – | – | – | Cc1nc2c(Sc3ccc(Cl)cc3)cc(Cl)cn2c1[N+](=O)[O-] | – | > 7.8 µM | > 12.5 µM | – | – | – |
| – | – | > 50 µM | 46.3 µM | – | – | – | O=[N+]([O-])c1c(CO)nc2c(Br)cc(Cl)cn12 | – | > 125 µM | > 12.5 µM | – | > 5.4 | – |
| – | -0.83 V | – | – | – | – | – | CSc1ccc(OCc2ncc([N+](=O)[O-])n2C)cc1 [FEXINIDAZOLE] | – | – | – | – | – | – |

| SMILES | solubility [1] | Activity [2] | EC50 [3] | EC50 (Leishmania infantum) | EC50 (Leishmania donovani [9]) | fraction unbound at 4 h (Albumin) | half-life [11] | selectivity ratio [4] | CC50 at 72 h [5] | EC50 (Leishmania donovani [6]) | selectivity ratio [7] | selectivity ratio [8] | Papp at 4 h, 100 µM [10] |
| --- | --- | --- | --- | --- | --- | --- | --- | --- | --- | --- | --- | --- | --- |
| C[C@@H]1[C@H](O)[C@@H](C)/C=C/C=C/C=C/C=C/C=C/C=C/C=C/[C@H](O[C@@H]2O[C@H](C)[C@@H](O)[C@H](N)[C@@H]2O)C[C@@H]2O[C@](O)(C[C@@H](O)C[C@@H](O)[C@H](O)CC[C@@H](O)C[C@@H](O)CC(=O)O[C@H]1C)C[C@H](O)[C@H]2C(=O)O [AMPHOTERICIN B] | – | – | – | 0.06 µM | – | – | – | – | – | – | – | – | – |

Source: ChEMBL document CHEMBL4765423, “Antikinetoplastid SAR study in 3-nitroimidazopyridine series: Identification of a novel non-genotoxic and potent anti-T. b. brucei hit-compound with improved pharmacokinetic properties” (Eur J Med Chem, 2020)
